Measurements taken from ChEMBL document CHEMBL5247575 (J Med Chem, 2018).

tested on: Acinetobacter baumannii; test: Synergistic antibacterial activity against Acinetobacter baumannii PR474 producing OXA-23/24/40 assessed as cefepime MIC at 4 ug/ml by broth microdilution method; assay type: functional; conditions: dose 4 µg/ml

Compound	MIC
NC(=O)[C@@H]1CC[C@@H]2CN1C(=O)N2OS(=O)(=O)[O-].[Na+] [AVIBACTAM SODIUM]	> 16 µg/mL
O.O=C(NC1CCNCC1)[C@@H]1CC[C@@H]2CN1C(=O)N2OS(=O)(=O)O [RELEBACTAM]	> 16 µg/mL

tested on: Acinetobacter baumannii; test: Synergistic antibacterial activity against Acinetobacter baumannii PR319 producing OXA-23/24/40 assessed as cefepime MIC at 4 ug/ml by broth microdilution method; assay type: functional; conditions: dose 4 µg/ml

Compound	MIC
NC(=O)[C@@H]1CC[C@@H]2CN1C(=O)N2OS(=O)(=O)[O-].[Na+] [AVIBACTAM SODIUM]	> 16 µg/mL
O.O=C(NC1CCNCC1)[C@@H]1CC[C@@H]2CN1C(=O)N2OS(=O)(=O)O [RELEBACTAM]	> 16 µg/mL

tested on: Klebsiella pneumoniae; test: Synergistic antibacterial activity against Klebsiella pneumoniae 729/1679 producing KPC-3 assessed as cefepime MIC at 4 ug/ml by broth microdilution method; assay type: functional; conditions: dose 4 µg/ml
Method in brief: (§1)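 Broth microdilution per CLSI guidelines, using custom frozen panels. […] Each partner drug was also tested alone. MICs were run in triplicate and the modal value is reported.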

Compound	MIC
NC(=O)[C@@H]1CC[C@@H]2CN1C(=O)N2OS(=O)(=O)[O-].[Na+] [AVIBACTAM SODIUM]	0.25 µg/mL
O.O=C(NC1CCNCC1)[C@@H]1CC[C@@H]2CN1C(=O)N2OS(=O)(=O)O [RELEBACTAM]	0.5 µg/mL

tested on: Klebsiella pneumoniae; test: Synergistic antibacterial activity against Klebsiella pneumoniae 1398/2291 producing KPC-3 assessed as meropenem MIC at 4 ug/ml by broth microdilution method; assay type: functional; conditions: dose 4 µg/ml; method in brief: as §1

Compound	MIC
NC(=O)[C@@H]1CC[C@@H]2CN1C(=O)N2OS(=O)(=O)[O-].[Na+] [AVIBACTAM SODIUM]	≤ 0.12 µg/mL
O.O=C(NC1CCNCC1)[C@@H]1CC[C@@H]2CN1C(=O)N2OS(=O)(=O)O [RELEBACTAM]	≤ 0.12 µg/mL

tested on: Acinetobacter baumannii; test: Synergistic antibacterial activity against ADC deleted Acinetobacter baumannii transfected with pWH1266 producing OXA-24/40 assessed as meropenem MIC at 4 ug/ml by broth microdilution method; assay type: functional; conditions: dose 4 µg/ml

Compound	MIC
NC(=O)[C@@H]1CC[C@@H]2CN1C(=O)N2OS(=O)(=O)[O-].[Na+] [AVIBACTAM SODIUM]	> 16 µg/mL
O.O=C(NC1CCNCC1)[C@@H]1CC[C@@H]2CN1C(=O)N2OS(=O)(=O)O [RELEBACTAM]	> 16 µg/mL

tested on: Klebsiella pneumoniae; test: Synergistic antibacterial activity against Klebsiella pneumoniae 1315/2198 producing KPC-3 assessed as meropenem MIC at 4 ug/ml by broth microdilution method; assay type: functional; conditions: dose 4 µg/ml; method in brief: as §1

Compound	MIC
NC(=O)[C@@H]1CC[C@@H]2CN1C(=O)N2OS(=O)(=O)[O-].[Na+] [AVIBACTAM SODIUM]	≤ 0.12 µg/mL
O.O=C(NC1CCNCC1)[C@@H]1CC[C@@H]2CN1C(=O)N2OS(=O)(=O)O [RELEBACTAM]	≤ 0.12 µg/mL

tested on: Klebsiella pneumoniae; test: Synergistic antibacterial activity against Klebsiella pneumoniae 776/1742 producing KPC-2 assessed as meropenem MIC at 4 ug/ml by broth microdilution method; assay type: functional; conditions: dose 4 µg/ml

Compound	MIC
NC(=O)[C@@H]1CC[C@@H]2CN1C(=O)N2OS(=O)(=O)[O-].[Na+] [AVIBACTAM SODIUM]	≤ 0.12 µg/mL
O.O=C(NC1CCNCC1)[C@@H]1CC[C@@H]2CN1C(=O)N2OS(=O)(=O)O [RELEBACTAM]	0.5 µg/mL

tested on: Acinetobacter baumannii; test: Synergistic antibacterial activity against Acinetobacter baumannii PR381 producing OXA-24/40 assessed as cefepime MIC at 4 ug/ml by broth microdilution method; assay type: functional; conditions: dose 4 µg/ml

Compound	MIC
NC(=O)[C@@H]1CC[C@@H]2CN1C(=O)N2OS(=O)(=O)[O-].[Na+] [AVIBACTAM SODIUM]	> 16 µg/mL
O.O=C(NC1CCNCC1)[C@@H]1CC[C@@H]2CN1C(=O)N2OS(=O)(=O)O [RELEBACTAM]	> 16 µg/mL

tested on: Escherichia coli; test: Antibacterial activity against Escherichia coli DH10B transfected with pBC SK (-) OXA-48 by broth microdilution method; assay type: functional; conditions: not given

Compound	MIC
NC(=O)[C@@H]1CC[C@@H]2CN1C(=O)N2OS(=O)(=O)[O-].[Na+] [AVIBACTAM SODIUM]	> 16 µg/mL
O.O=C(NC1CCNCC1)[C@@H]1CC[C@@H]2CN1C(=O)N2OS(=O)(=O)O [RELEBACTAM]	> 16 µg/mL

tested on: Escherichia coli; test: Synergistic antibacterial activity against Escherichia coli DH10B transfected with pBC SK (-) OXA-48 assessed as meropenem MIC at 4 ug/ml by broth microdilution method; assay type: functional; conditions: dose 4 µg/ml; method in brief: as §1

Compound	MIC
NC(=O)[C@@H]1CC[C@@H]2CN1C(=O)N2OS(=O)(=O)[O-].[Na+] [AVIBACTAM SODIUM]	≤ 0.12 µg/mL
O.O=C(NC1CCNCC1)[C@@H]1CC[C@@H]2CN1C(=O)N2OS(=O)(=O)O [RELEBACTAM]	0.25 µg/mL

tested on: Bacteria; test: Inhibition of bacteria KPC-2 assessed as second order rate constant K2/K using nitrocefin as substrate; conditions: not given
Method in brief: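 Steady-state kinetics, 10 mM phosphate-buffered saline pH 7.4. Progress curves recorded with fixed enzyme and nitrocefin and increasing nM inhibitor. Each curve fitted to a time-course equation to give k_obs. k2/K derived from these and corrected for nitrocefin concentration relative to its Km.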

Compound	K
NC(=O)[C@@H]1CC[C@@H]2CN1C(=O)N2OS(=O)(=O)[O-].[Na+] [AVIBACTAM SODIUM]	1.3 10^4/M/s
O.O=C(NC1CCNCC1)[C@@H]1CC[C@@H]2CN1C(=O)N2OS(=O)(=O)O [RELEBACTAM]	2.8 10^4/M/s

tested on: Acinetobacter baumannii; test: Synergistic antibacterial activity against Acinetobacter baumannii PR440 producing OXA-23/24/40 assessed as cefepime MIC at 4 ug/ml by broth microdilution method; assay type: functional; conditions: dose 4 µg/ml

Compound	MIC
NC(=O)[C@@H]1CC[C@@H]2CN1C(=O)N2OS(=O)(=O)[O-].[Na+] [AVIBACTAM SODIUM]	16 µg/mL
O.O=C(NC1CCNCC1)[C@@H]1CC[C@@H]2CN1C(=O)N2OS(=O)(=O)O [RELEBACTAM]	> 16 µg/mL

tested on: Klebsiella pneumoniae; test: Synergistic antibacterial activity against Klebsiella pneumoniae jefferson 1773 producing OXA-181 assessed as cefepime MIC at 4 ug/ml by broth microdilution method; assay type: functional; conditions: dose 4 µg/ml

Compound	MIC
NC(=O)[C@@H]1CC[C@@H]2CN1C(=O)N2OS(=O)(=O)[O-].[Na+] [AVIBACTAM SODIUM]	1 µg/mL
O.O=C(NC1CCNCC1)[C@@H]1CC[C@@H]2CN1C(=O)N2OS(=O)(=O)O [RELEBACTAM]	4 µg/mL

tested on: Acinetobacter baumannii; test: Synergistic antibacterial activity against Acinetobacter baumannii PR381 producing OXA-24/40 assessed as meropenem MIC at 4 ug/ml by broth microdilution method; assay type: functional; conditions: dose 4 µg/ml

Compound	MIC
NC(=O)[C@@H]1CC[C@@H]2CN1C(=O)N2OS(=O)(=O)[O-].[Na+] [AVIBACTAM SODIUM]	> 16 µg/mL
O.O=C(NC1CCNCC1)[C@@H]1CC[C@@H]2CN1C(=O)N2OS(=O)(=O)O [RELEBACTAM]	> 16 µg/mL

tested on: Klebsiella pneumoniae; test: Synergistic antibacterial activity against Klebsiella pneumoniae 935/1884 producing KPC-3 assessed as meropenem MIC at 4 ug/ml by broth microdilution method; assay type: functional; conditions: dose 4 µg/ml

Compound	MIC
NC(=O)[C@@H]1CC[C@@H]2CN1C(=O)N2OS(=O)(=O)[O-].[Na+] [AVIBACTAM SODIUM]	≤ 0.12 µg/mL
O.O=C(NC1CCNCC1)[C@@H]1CC[C@@H]2CN1C(=O)N2OS(=O)(=O)O [RELEBACTAM]	≤ 0.12 µg/mL

tested on: Klebsiella pneumoniae; test: Synergistic antibacterial activity against Klebsiella pneumoniae 1354/2241 producing KPC-3 assessed as cefepime MIC at 4 ug/ml by broth microdilution method; assay type: functional; conditions: dose 4 µg/ml; method in brief: as §1

Compound	MIC
NC(=O)[C@@H]1CC[C@@H]2CN1C(=O)N2OS(=O)(=O)[O-].[Na+] [AVIBACTAM SODIUM]	≤ 0.12 µg/mL
O.O=C(NC1CCNCC1)[C@@H]1CC[C@@H]2CN1C(=O)N2OS(=O)(=O)O [RELEBACTAM]	≤ 0.12 µg/mL

tested on: Acinetobacter baumannii; test: Synergistic antibacterial activity against Acinetobacter baumannii PR323 producing OXA-24/40 assessed as meropenem MIC at 4 ug/ml by broth microdilution method; assay type: functional; conditions: dose 4 µg/ml

Compound	MIC
NC(=O)[C@@H]1CC[C@@H]2CN1C(=O)N2OS(=O)(=O)[O-].[Na+] [AVIBACTAM SODIUM]	> 16 µg/mL
O.O=C(NC1CCNCC1)[C@@H]1CC[C@@H]2CN1C(=O)N2OS(=O)(=O)O [RELEBACTAM]	> 16 µg/mL

tested on: Escherichia coli; test: Synergistic antibacterial activity against Escherichia coli DH10B transfected with pBC SK (-) OXA-48 assessed as cefepime MIC at 4 ug/ml by broth microdilution method; assay type: functional; conditions: dose 4 µg/ml; method in brief: as §1

Compound	MIC
NC(=O)[C@@H]1CC[C@@H]2CN1C(=O)N2OS(=O)(=O)[O-].[Na+] [AVIBACTAM SODIUM]	≤ 0.12 µg/mL
O.O=C(NC1CCNCC1)[C@@H]1CC[C@@H]2CN1C(=O)N2OS(=O)(=O)O [RELEBACTAM]	≤ 0.12 µg/mL

tested on: Klebsiella pneumoniae; test: Synergistic antibacterial activity against Klebsiella pneumoniae 761/1723 producing KPC-3 assessed as cefepime MIC at 4 ug/ml by broth microdilution method; assay type: functional; conditions: dose 4 µg/ml; method in brief: as §1

Compound	MIC
NC(=O)[C@@H]1CC[C@@H]2CN1C(=O)N2OS(=O)(=O)[O-].[Na+] [AVIBACTAM SODIUM]	≤ 0.12 µg/mL
O.O=C(NC1CCNCC1)[C@@H]1CC[C@@H]2CN1C(=O)N2OS(=O)(=O)O [RELEBACTAM]	≤ 0.12 µg/mL

tested on: Bacteria; test: Inhibition of bacteria KPC-2 assessed as half life using nitrocefin as substrate; conditions: not given

Compound	T1/2
NC(=O)[C@@H]1CC[C@@H]2CN1C(=O)N2OS(=O)(=O)[O-].[Na+] [AVIBACTAM SODIUM]	1.37 h
O.O=C(NC1CCNCC1)[C@@H]1CC[C@@H]2CN1C(=O)N2OS(=O)(=O)O [RELEBACTAM]	0.767 h

tested on: Klebsiella pneumoniae; test: Synergistic antibacterial activity against Klebsiella pneumoniae 1354/2241 producing KPC-3 assessed as meropenem MIC at 4 ug/ml by broth microdilution method; assay type: functional; conditions: dose 4 µg/ml; method in brief: as §1

Compound	MIC
NC(=O)[C@@H]1CC[C@@H]2CN1C(=O)N2OS(=O)(=O)[O-].[Na+] [AVIBACTAM SODIUM]	≤ 0.12 µg/mL
O.O=C(NC1CCNCC1)[C@@H]1CC[C@@H]2CN1C(=O)N2OS(=O)(=O)O [RELEBACTAM]	≤ 0.12 µg/mL
